ChEMBL document CHEMBL1759943, “Design and synthesis of novel enhanced water soluble hydroxyethyl analogs of combretastatin A-4” (Bioorg Med Chem Lett, 2011)
pEC50, pIC50: −log10 of the molar value. Values after ≈ are worked out from the molar mass of the structure shown.

What was measured:
B16 = test: Antiproliferative activity against mouse B16 cells after 72 hrs by MTT assay; assay type: functional, cell-based; details: B16, 72 h
In short: (§1)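 Murine L1210 lymphoma and B16 melanoma cells in culture were given 72-h continuous exposure to compound, and viability was read by MTT assay. IC50 was taken as the readout.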

L1210 [1] = test: Antiproliferative activity against mouse L1210 cells after 72 hrs by MTT assay; assay type: functional, cell-based; details: L1210, 72 h; in short: as §1
MOLT-4 = test: Cytotoxicity against human MOLT4 cells; assay type: functional
OVCAR-3 = test: Cytotoxicity against human OVCAR3 cells; assay type: functional
A498 = test: Cytotoxicity against human A498 cells; assay type: functional
L1210 [2] = test: Antitumor activity against mouse L1210 cells xenografted in DBA2 mouse assessed as reduction in tumor volume at 75 mg/kg, ip administered once daily on day 1, 3, 5, 7, 9, 11, 13, 15, 17 measured on day 19 relative to control; assay type: functional; design: scale not given: the % may be the effect or the level left; details: route intraperitoneal
In short: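 Female DBA2 mice were inoculated with L1210 leukemia cells on the right flank. Compound was given ip at 75 mg/kg once on each of days 1, 3, 5, 7, 9, 11, 13, 15 and 17 after inoculation, in 100 µL injections; controls got vehicle alone. Tumor volume was compared with vehicle controls on day 19.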

IGROV-1 = test: Cytotoxicity against human IGROV1 cells; assay type: functional
U-251 = test: Cytotoxicity against human U251 cells; assay type: functional
NCI/ADR-RES = test: Cytotoxicity against human NCI/ADR-RES cells; assay type: functional
NCI-H522 = test: Cytotoxicity against human NCI-H522 cells; assay type: functional
NCI-H322M = test: Cytotoxicity against human NCI-H322M cells; assay type: functional
SK-OV-3 = test: Cytotoxicity against human SKOV3 cells; assay type: functional
KM12 = test: Cytotoxicity against human KM12 cells; assay type: functional
HCT-116 = test: Cytotoxicity against human HCT116 cells; assay type: functional
Mus musculus [3] = test: Toxicity in DBA2 mouse assessed as change in color and texture of kidney at 75 mg/kg, ip administered once daily on day 1, 5, 9, 13, 17; assay type: organism-based; design: dose 75 mg/kg, route intraperitoneal; details: in vivo
In short: (§2)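 Healthy, non-tumor-bearing female DBA2 mice given 75 mg/kg on days 1, 5, 9, 13 and 17. Toxicity was judged at the end of the experiment from body weight change, blood cell counts, and the gross color and texture of the kidneys, liver and spleen.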

SK-MEL-28 = test: Cytotoxicity against human SK-MEL-28 cells; assay type: functional; details: SK-MEL-28, read-out: pGI50 (converted)
UO-31 = test: Cytotoxicity against human UO31 cells; assay type: functional
[4] = Cytotoxicity against human Hs 578T cells; assay type: functional
MDA-MB-435 [5] = test: Ratio of EC50 for disruption of interphase microtubule organization in rat A10 cells to IC50 for human MDA-MB-435 cells; assay type: functional
CAKI-1 = test: Cytotoxicity against human Caki1 cells; assay type: functional
HOP-92 = test: Cytotoxicity against human HOP92 cells; assay type: functional
[6] = Aqueous solubility of the compound after 6 hrs; assay type: physicochemical
In short: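 Solubility was measured with a modified filter-plate protocol, assay maximum 500 µM. Each compound had its own standard curve, diluted into 80:20 aqueous buffer:acetonitrile at 5% DMSO (v/v) final. The aqueous sample was mixed 6 h and centrifuged. Supernatant absorbance gave concentration from the standard curve.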

A10 = test: Disruption of microtubule organization in rat A10 cells assessed as loss of interphase microtubules; assay type: functional, cell-based
MCF7 = test: Cytotoxicity against human MCF7 cells; assay type: functional
Mus musculus [7] = test: Toxicity in DBA2 mouse assessed as change in color and texture of spleen at 75 mg/kg, ip administered once daily on day 1, 5, 9, 13, 17; assay type: organism-based; design: dose 75 mg/kg, route intraperitoneal; details: in vivo; in short: as §2
MDA-MB-468 = test: Cytotoxicity against human MDA-MB-468 cells; assay type: functional
OVCAR-5 = test: Cytotoxicity against human OVCAR5 cells; assay type: functional
K562 = test: Cytotoxicity against human K562 cells; assay type: functional
TK-10 = test: Cytotoxicity against human TK10 cells; assay type: functional
NCI-H226 = test: Cytotoxicity against human NCI-H226 cells; assay type: functional; details: NCI-H226, read-out: pGI50 (converted)
Mus musculus [8] = test: Toxicity in DBA2 mouse assessed as change in blood cell count at 75 mg/kg, ip administered once daily on day 1, 5, 9, 13, 17; assay type: organism-based; design: dose 75 mg/kg, route intraperitoneal; details: in vivo; in short: as §2
[9] = Cytotoxicity against human RXF 393NL cells; assay type: functional
SK-MEL-2 = test: Cytotoxicity against human SK-MEL-2 cells; assay type: functional
786-0 = test: Cytotoxicity against human 786-0 cells; assay type: functional
CCRF-CEM = test: Cytotoxicity against human CCRF-CEM cells; assay type: functional
HCT-15 = test: Cytotoxicity against human HCT15 cells; assay type: functional
UACC-257 = test: Cytotoxicity against human UACC257 cells; assay type: functional; details: UACC-257, read-out: pGI50 (converted)
ACHN = test: Cytotoxicity against human ACHN cells; assay type: functional
SW-620 = test: Cytotoxicity against human SW620 cells; assay type: functional
SK-MEL-5 = test: Cytotoxicity against human SK-MEL-5 cells; assay type: functional
NCI-H23 = test: Cytotoxicity against human NCI-H23 cells; assay type: functional
Mus musculus [10] = test: Toxicity in DBA2 mouse assessed as change in body weight at 75 mg/kg, ip administered once daily on day 1, 5, 9, 13, 17; assay type: organism-based; design: dose 75 mg/kg, route intraperitoneal; details: in vivo; in short: as §2
COLO 205 = test: Cytotoxicity against human COLO205 cells; assay type: functional
HOP-62 = test: Cytotoxicity against human HOP62 cells; assay type: functional
MDA-MB-435 [11] = test: Cytotoxicity against human MDA-MB-435 cells; assay type: functional, cell-based
MDA-MB-231 = test: Cytotoxicity against human MDA-MB-231 cells; assay type: functional
SF-268 = test: Cytotoxicity against human SF268 cells; assay type: functional
OVCAR-4 = test: Cytotoxicity against human OVCAR4 cells; assay type: functional
EKVX = test: Cytotoxicity against human EKVX cells; assay type: functional
NCI-H460 = test: Cytotoxicity against human NCI-H460 cells; assay type: functional
HT-29 = test: Cytotoxicity against human HT-29 cells; assay type: functional
SN12C = test: Cytotoxicity against human SN12C cells; assay type: functional
RPMI-8226 = test: Cytotoxicity against human RPMI8226 cells; assay type: functional
DU-145 = test: Cytotoxicity against human DU145 cells; assay type: functional
LOX IMVI = test: Cytotoxicity against human LOXIMVI cells; assay type: functional
OVCAR-8 = test: Cytotoxicity against human OVCAR8 cells; assay type: functional
M14 = test: Cytotoxicity against human M14 cells; assay type: functional
A549 = test: Cytotoxicity against human A549 cells; assay type: functional
PC-3 = test: Cytotoxicity against human PC3 cells; assay type: functional
SF-295 = test: Cytotoxicity against human SF295 cells; assay type: functional
BT-549 = test: Cytotoxicity against human BT549 cells; assay type: functional
HL-60 = test: Cytotoxicity against human HL60 cells; assay type: functional
HCC 2998 = test: Cytotoxicity against human HCC2998 cells; assay type: functional
Mus musculus [12] = test: Toxicity in DBA2 mouse assessed as change in color and texture of liver at 75 mg/kg, ip administered once daily on day 1, 5, 9, 13, 17; assay type: organism-based; design: dose 75 mg/kg, route intraperitoneal; details: in vivo; in short: as §2
UACC-62 = test: Cytotoxicity against human UACC62 cells; assay type: functional

## COc1cc(/C=C(/c2cc(OC)c(OC)c(OC)c2)C(C)O)cc(OC)c1OC (stereo unspecified)
B16
  pIC50: 4.08
L1210 [1]
  pIC50: 4.29

## COc1cc(/C(=C/c2cccc([N+](=O)[O-])c2)C(C)O)cc(OC)c1OC (stereo unspecified)
B16
  pIC50: < 4.00
L1210 [1]
  pIC50: < 4.00

## COc1ccc(/C=C(/c2cc(OC)c(OC)c(OC)c2)C(C)O)cc1 (stereo unspecified)
B16
  pIC50: 4.76
L1210 [1]
  pIC50: 5.41

## COc1cc(/C(=C/c2ccc([N+](=O)[O-])cc2)C(C)O)cc(OC)c1OC (stereo unspecified)
B16
  pIC50: < 4.00
L1210 [1]
  pIC50: < 4.00

## COc1ccc(OC)c(/C=C(/c2cc(OC)c(OC)c(OC)c2)C(C)O)c1 (stereo unspecified)
B16
  pIC50: < 4.00
L1210 [1]
  pIC50: < 4.00

## COc1cc(/C(=C/c2ccc(Br)cc2)C(C)O)cc(OC)c1OC (stereo unspecified)
B16
  pIC50: < 4.00
L1210 [1]
  pIC50: < 4.00

## COc1ccc(/C=C(/c2cc(OC)c(OC)c(OC)c2)C(C)O)cc1[N+](=O)[O-] (stereo unspecified)
B16
  pIC50: < 4.00
L1210 [1]
  pIC50: 4.17

## COc1ccc(/C=C(/c2cc(OC)c(OC)c(OC)c2)C(C)O)cc1OC (stereo unspecified)
B16
  pIC50: < 4.00
L1210 [1]
  pIC50: 4.16

## COc1cc(/C(=C/c2ccccc2)C(C)O)cc(OC)c1OC (stereo unspecified)
B16
  pIC50: < 4.00
L1210 [1]
  pIC50: < 4.00

## COc1cc(/C(=C/c2ccc(Cl)c(Cl)c2)C(C)O)cc(OC)c1OC (stereo unspecified)
B16
  pIC50: 4.29
L1210 [1]
  pIC50: 4.73

## COc1cc(/C(=C/c2ccc(Cl)cc2)C(C)O)cc(OC)c1OC (stereo unspecified)
B16
  pIC50: < 4.00
L1210 [1]
  pIC50: < 4.00

## COc1cc(/C(=C/c2ccc(C)cc2)C(C)O)cc(OC)c1OC (stereo unspecified)
B16
  pIC50: < 4.00
L1210 [1]
  pIC50: 4.47

## COc1ccc(/C=C(/c2cc(OC)c(OC)c(OC)c2)C(C)O)cc1O (stereo unspecified)
MOLT-4
  GI50: 4.68 µM
OVCAR-3
  GI50: 0.245 µM
A498
  GI50: 0.759 µM
B16
  pIC50: 4.79
L1210 [2]
  Activity: 50%
IGROV-1
  GI50: 0.851 µM
U-251
  GI50: 0.575 µM
NCI/ADR-RES
  GI50: 0.447 µM
NCI-H522
  GI50: 0.457 µM
NCI-H322M
  GI50: 3.98 µM
SK-OV-3
  GI50: 1.02 µM
KM12
  GI50: 0.389 µM
HCT-116
  GI50: 0.479 µM
Mus musculus [3]
  Activity: Non-toxic
SK-MEL-28
  GI50: > 100 µM
UO-31
  GI50: 2.34 µM
[4]
  GI50: 0.324 µM
MDA-MB-435 [5]
  Ratio: 24
CAKI-1
  GI50: 4.57 µM
HOP-92
  GI50: 0.209 µM
L1210 [1]
  pIC50: 5.39
[6]
  solubility at 6 h: 479 µM (≈ 173 µg/mL)
A10
  pEC50: 4.67
MCF7
  GI50: 0.389 µM
Mus musculus [7]
  Activity: Non-toxic
MDA-MB-468
  GI50: 0.501 µM
OVCAR-5
  GI50: 5.62 µM
K562
  GI50: 0.55 µM
TK-10
  GI50: 4.07 µM
NCI-H226
  GI50: > 100 µM
Mus musculus [8]
  Activity: Non-toxic
[9]
  GI50: 0.324 µM
SK-MEL-2
  GI50: 0.692 µM
786-0
  GI50: 4.17 µM
CCRF-CEM
  GI50: 2.45 µM
HCT-15
  GI50: 0.617 µM
UACC-257
  GI50: > 100 µM
ACHN
  GI50: 0.575 µM
SW-620
  GI50: 0.363 µM
SK-MEL-5
  GI50: 0.417 µM
NCI-H23
  GI50: 3.72 µM
Mus musculus [10]
  Activity: Non-toxic
COLO 205
  GI50: 27.5 µM
HOP-62
  GI50: 4.07 µM
MDA-MB-435 [11]
  GI50: 0.2 µM
  pIC50: 6.06
MDA-MB-435 [11]; read-out: pGI50 (converted)
  GI50: 0.229 µM
MDA-MB-231
  GI50: 2.14 µM
SF-268
  GI50: 1 µM
OVCAR-4
  GI50: 4.27 µM
EKVX
  GI50: 5.62 µM
NCI-H460
  GI50: 0.49 µM
HT-29
  GI50: 4.07 µM
SN12C
  GI50: 6.61 µM
RPMI-8226
  GI50: 3.47 µM
DU-145
  GI50: 1.45 µM
LOX IMVI
  GI50: 0.891 µM
OVCAR-8
  GI50: 1.32 µM
M14
  GI50: 0.631 µM
A549
  GI50: 3.02 µM
PC-3
  GI50: 0.501 µM
SF-295
  GI50: 1.86 µM
BT-549
  GI50: 0.813 µM
HL-60
  GI50: 0.479 µM
HCC 2998
  GI50: 2.82 µM
Mus musculus [12]
  Activity: Non-toxic
UACC-62
  GI50: 0.468 µM
